# Measured values collected from several papers.
# Each line is one published result; the experiments were not run side by side.
# Oprd1: Delta-type opioid receptor (Oprd1, Rattus norvegicus, UniProt P33533)
# CTSB: Cathepsin B (CTSB, Homo sapiens, UniProt P07858)
# HTR7: 5-hydroxytryptamine receptor 7 (HTR7, Homo sapiens, UniProt P34969)
SMILES,target,effect on,mode,method,notes,endpoint,value
Cc1cc(O)cc(C)c1C[C@H](N)C(=O)N[C@@H]1CCN(C(=O)c2ccccc2)c2ccc(Cc3cnc4ccccc4c3)cc21,Oprd1,GTPγS binding,antagonist,,cell membranes,Kb,8 nM
Cc1cc(O)cc(C)c1C[C@H](C)C(=O)N[C@@H]1C/C=C/CC[C@@H](C(N)=O)NC(=O)[C@H](Cc2ccccc2)NC(=O)[C@H](Cc2ccccc2)NC1=O,Oprd1,ligand displacement,,radioligand,cell membranes,Ki,35.3 nM
CN(C(=O)[C@H](Cc1ccccc1)NC(=O)[C@@H](NC(=O)OCc1ccccc1)C(C)(C)C)N(C#N)CCC(N)=O,CTSB,enzyme activity,inhibitor,,,Ki,75 nM
OC(c1ccc(F)cc1)C(F)(F)CCN1CCC(O)(c2ccc(Cl)cc2)CC1 (racemic),HTR7,cell-free assay,,radioligand,,Ki,2710 nM
CC(C)C[C@H](NC(=O)[C@H](CCCCN)NC(=O)[C@@H]1CCCN1C(=O)[C@@H](N)CCCNC(=N)N)C(=O)N[C@@H](CCCCN)C(=O)O,HTR7,cell-free assay,,radioligand,,Ki,> 10000 nM
N=C(N)NCCC[C@@H]1NC(=O)[C@H](Cc2ccc(O)cc2)NC(=O)[C@@H](CCCCN)NC(=O)[C@@H](Cc2ccccc2)NC1=O,Oprd1,ligand displacement,,radioligand,cell membranes,Ki,> 10000 nM
C[C@H](N)Cn1ncc2ccc3c(c21)CCCO3,HTR7,ligand displacement,,radioligand,,Ki,1160 nM
COc1cc2oc(-c3ccc(O)c(O)c3)cc(=O)c2c(O)c1O,"Genome polyprotein, protease (ZIKV, UniProt A0A024B7W1)",enzyme activity,inhibitor,,,Ki,4500 nM
c1cncc(C2C3CCN2CC3)c1 (centres unmarked),"Neuronal acetylcholine receptor subunit alpha-4/beta-2 (Mus musculus, UniProt O70174+Q9ERK7)",ligand displacement,,radioligand,cell membranes,Ki,7.42 nM
Cc1cc(O)cc(C)c1C[C@H](N)C(=O)N[C@H](CCCNC(=N)N)C(=O)N[C@@H](Cc1c[nH]c2ccccc12)C(=O)N[C@@H](CCCCN)C(N)=O,Oprd1,ligand displacement,,radioligand,cell membranes,Ki,186 nM
CC[C@H](C)[C@H](NC(=O)[C@H](CCCNC(=N)N)NC(=O)[C@H](CC(C)C)NC(=O)[C@@H](N)Cc1ccccc1)C(=O)N[C@@H](CCCNC(=N)N)C(=O)N1CCC[C@H]1C(=O)N[C@@H](CCCCN)C(=O)O,HTR7,cell-free assay,,radioligand,,Ki,> 10000 nM
CC(C)C[C@H]1C(=O)N2CCC[C@H]2[C@]2(O)O[C@](NC(=O)[C@@H]3C=C4c5cccc6[nH]c(Br)c(c56)C[C@H]4N(C)C3)(C(C)C)C(=O)N12,HTR7,ligand displacement,,radioligand,cell membranes,Ki,143 nM
COC1=C(N)C(=O)c2nc(-c3nc(C(=O)O)c(C)c(-c4ccc(OC)c(OC)c4O)c3N)ccc2C1=O,"Sentrin-specific protease 1 (SENP1, Homo sapiens, UniProt Q9P0U3)",enzyme activity,inhibitor,fluorescence,,Ki,138 nM
Cc1cc(O)cc(C)c1C[C@H](N)C(=O)N1CCc2ccc(Cc3ccc(N)cc3)cc2C1,Oprd1,ligand displacement,,radioligand,cell membranes,Ki,3.1 nM
CC[C@H](NC(=O)OCc1ccccc1)C(=O)N[C@H](C(=O)N[C@@H](CC(C)C)C(=O)N(C)N(C#N)CCC(N)=O)C(C)(C)C,CTSB,enzyme activity,inhibitor,,,Ki,28.8 nM
Cc1ccccc1Cc1ccc2c(c1)CN(C(=O)[C@@H](N)Cc1c(C)cc(O)cc1C)CC2,Oprd1,ligand displacement,,radioligand,cell membranes,Ki,5.8 nM
CCc1cccc(C)c1C[C@H](NC(=O)[C@@H](CCCNC(=N)N)NC(=O)[C@@H](N)Cc1c(C)cc(O)cc1C)C(=O)N[C@@H](CCCCN)C(N)=O,Oprd1,ligand displacement,,radioligand,cell membranes,Ki,50 nM
